Data published in ChEMBL document CHEMBL2375276, “Antibacterial oxazolidinone analogues having a N-hydroxyacetyl-substituted seven-membered [1,2,5]triazepane or [1,2,5]oxadiazepane C-ring unit” (Eur J Med Chem, 2013).

Columns and labels:
MAO-A = target: T1, MAO-A (Rattus norvegicus, UniProt P21396); test: Inhibition of MAO-A in rat forebrain using [14C]5-HT as substrate at 30 uM incubated for 20 mins prior to substrate addition measured after 5 mins by liquid scintillation counting analysis relative to control; assay type: tissue-based; settings: probe [14C]5-HT
T1 sequence (P21396 whole entry): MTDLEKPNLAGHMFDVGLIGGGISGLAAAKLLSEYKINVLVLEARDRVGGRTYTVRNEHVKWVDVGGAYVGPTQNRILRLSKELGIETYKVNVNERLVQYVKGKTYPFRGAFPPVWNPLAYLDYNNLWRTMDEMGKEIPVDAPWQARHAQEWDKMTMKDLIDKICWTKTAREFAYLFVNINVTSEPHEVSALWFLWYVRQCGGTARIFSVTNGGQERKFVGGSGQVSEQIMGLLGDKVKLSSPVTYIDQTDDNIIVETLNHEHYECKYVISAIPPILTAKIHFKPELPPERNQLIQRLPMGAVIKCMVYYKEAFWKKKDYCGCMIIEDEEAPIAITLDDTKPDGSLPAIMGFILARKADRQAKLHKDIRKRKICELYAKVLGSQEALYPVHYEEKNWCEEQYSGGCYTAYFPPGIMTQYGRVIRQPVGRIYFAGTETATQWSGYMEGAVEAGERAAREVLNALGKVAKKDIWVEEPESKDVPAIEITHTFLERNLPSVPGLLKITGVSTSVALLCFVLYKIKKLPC

Cytochrome P450 2D6 = Cytochrome P450 2D6 (Homo sapiens, UniProt P10635); test: Inhibition of human CYP2D6 assessed as dextromethorphan O-demethylation after 20 mins by LC/MS/MS analysis; assay type: ADME
Procedure, shortened: (§1)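 Human liver microsomes (0.2 mg protein/mL) with 1 mM NADPH in 50 mM HEPES pH 7.4, 10 mM MgCl2, 0.1 mM EDTA. After centrifugation, supernatant metabolite measured by LC/MS/MS. Standard curve from authentic metabolite cocktail added to unincubated reaction mix.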

Cytochrome P450 1A2 = target: T2, Cytochrome P450 1A2 (Homo sapiens, UniProt P05177); test: Inhibition of human CYP1A2 assessed as ethoxyresorufin O-deethylation after 20 mins by fluorescence plate reader analysis; assay type: ADME
T2 sequence (P05177 whole entry): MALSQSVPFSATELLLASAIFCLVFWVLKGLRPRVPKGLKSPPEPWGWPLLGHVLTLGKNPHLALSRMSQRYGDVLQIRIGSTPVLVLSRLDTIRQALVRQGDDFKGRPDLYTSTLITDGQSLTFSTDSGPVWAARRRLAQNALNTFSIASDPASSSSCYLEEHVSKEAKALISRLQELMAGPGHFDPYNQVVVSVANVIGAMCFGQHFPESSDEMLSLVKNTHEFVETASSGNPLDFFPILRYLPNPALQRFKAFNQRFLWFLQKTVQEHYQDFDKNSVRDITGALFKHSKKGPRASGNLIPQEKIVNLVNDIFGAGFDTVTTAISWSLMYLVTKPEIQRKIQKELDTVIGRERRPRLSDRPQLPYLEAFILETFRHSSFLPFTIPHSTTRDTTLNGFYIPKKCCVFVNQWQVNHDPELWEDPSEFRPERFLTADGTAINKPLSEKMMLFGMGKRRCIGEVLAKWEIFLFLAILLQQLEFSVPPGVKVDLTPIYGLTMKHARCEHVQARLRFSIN
Procedure, shortened: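 Human liver microsomes (0.2 mg protein/mL) with 1 mM NADPH in 50 mM HEPES pH 7.4, 10 mM MgCl2, 0.1 mM EDTA. After centrifugation, supernatant read on a fluorescence plate reader. Standard curve from authentic metabolite added to unincubated reaction mix.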

Cytochrome P450 2C9 = Cytochrome P450 2C9 (Homo sapiens, UniProt P11712); test: Inhibition of human CYP2C9 assessed as tolbutamide hydroxylation after 20 mins by LC/MS/MS analysis; assay type: ADME; procedure, shortened: as §1
Staphylococcus aureus [1] = test: Antibacterial activity against methicillin-resistant Staphylococcus aureus SR3637 infected in JCL/ICR mouse systemic infection model assessed as mortality administered as iv measured over 7 days; assay type: functional; settings: 168 h
Procedure, shortened: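 Five-week-old male JCL/ICR mice (20–25 g), five per group. Infected intraperitoneally with 0.5 or 1.0 mL bacterial suspension (about 100× LD50). Intravenous dosing 1 h post-infection. Mortality followed 7 days; ED50 with 95% confidence limits by logit method.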

Staphylococcus aureus [2] = test: Antibacterial activity against methicillin-resistant Staphylococcus aureus SR3637 assessed as growth inhibition by CLSI broth microdilution method; assay type: functional
Procedure, shortened: (§2)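 MIC by CLSI broth microdilution in cation-adjusted Mueller-Hinton broth. Lowest concentration inhibiting growth taken as MIC.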

Haemophilus influenzae [3] = test: Ratio of eperezolid MIC to compound MIC for Haemophilus influenzae SR27914 clinical isolate; assay type: functional
Streptococcus pneumoniae [4] = test: Ratio of eperezolid MIC to compound MIC for Streptococcus pneumoniae SR26207 clinical isolate; assay type: functional
Moraxella catarrhalis = test: Ratio of eperezolid MIC to compound MIC for Moraxella catarrhalis SR26840 clinical isolate; assay type: functional
Enterococcus faecium [5] = test: Ratio of eperezolid MIC to compound MIC for Enterococcus faecium SR7940 clinical isolate; assay type: functional
Enterococcus faecalis = test: Ratio of eperezolid MIC to compound MIC for Enterococcus faecalis SR1004 clinical isolate; assay type: functional
Staphylococcus aureus [6] = test: Ratio of eperezolid MIC to compound MIC for Staphylococcus aureus Smith; assay type: functional
Staphylococcus aureus [7] = test: Ratio of eperezolid MIC to compound MIC for Staphylococcus aureus SR20549 clinical isolate; assay type: functional
Streptococcus pneumoniae [8] = test: Ratio of linezolid MIC to compound MIC for Streptococcus pneumoniae SR26207 clinical isolate; assay type: functional
Haemophilus influenzae [9] = test: Ratio of linezolid MIC to compound MIC for Haemophilus influenzae SR27914 clinical isolate; assay type: functional
Enterococcus faecium [10] = test: Ratio of linezolid MIC to compound MIC for Enterococcus faecium SR7940 clinical isolate; assay type: functional
Staphylococcus aureus [11] = test: Ratio of linezolid MIC to compound MIC for Staphylococcus aureus Smith; assay type: functional
Staphylococcus aureus [12] = test: Ratio of linezolid MIC to compound MIC for Staphylococcus aureus SR20549 clinical isolate; assay type: functional
Haemophilus influenzae [13] = test: Antibacterial activity against Haemophilus influenzae SR27914 clinical isolate assessed as growth inhibition by CLSI broth microdilution method; assay type: functional
Procedure, shortened: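 MIC by CLSI broth microdilution using Haemophilus test medium.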

Streptococcus pneumoniae [14] = test: Antibacterial activity against Streptococcus pneumoniae SR26207 clinical isolate assessed as growth inhibition by CLSI broth microdilution method; assay type: functional
Procedure, shortened: (§3)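 MIC by CLSI broth microdilution in cation-adjusted Mueller-Hinton broth; S. pneumoniae medium supplemented with 5% lysed horse blood.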

Enterococcus faecium [15] = test: Antibacterial activity against Enterococcus faecium SR7940 clinical isolate assessed as growth inhibition by CLSI broth microdilution method; assay type: functional; procedure, shortened: as §3
Staphylococcus aureus [16] = test: Antibacterial activity against linezolid-resistant Staphylococcus aureus NRS271 assessed as growth inhibition by CLSI broth microdilution method; assay type: functional; procedure, shortened: as §2
Staphylococcus aureus [17] = test: Antibacterial activity against Staphylococcus aureus Smith assessed as growth inhibition by CLSI broth microdilution method; assay type: functional; procedure, shortened: as §3
Staphylococcus aureus [18] = test: Antibacterial activity against Staphylococcus aureus SR20549 clinical isolate assessed as growth inhibition by CLSI broth microdilution method; assay type: functional; procedure, shortened: as §3

Sequence of Cytochrome P450 2C9 (P11712 whole entry): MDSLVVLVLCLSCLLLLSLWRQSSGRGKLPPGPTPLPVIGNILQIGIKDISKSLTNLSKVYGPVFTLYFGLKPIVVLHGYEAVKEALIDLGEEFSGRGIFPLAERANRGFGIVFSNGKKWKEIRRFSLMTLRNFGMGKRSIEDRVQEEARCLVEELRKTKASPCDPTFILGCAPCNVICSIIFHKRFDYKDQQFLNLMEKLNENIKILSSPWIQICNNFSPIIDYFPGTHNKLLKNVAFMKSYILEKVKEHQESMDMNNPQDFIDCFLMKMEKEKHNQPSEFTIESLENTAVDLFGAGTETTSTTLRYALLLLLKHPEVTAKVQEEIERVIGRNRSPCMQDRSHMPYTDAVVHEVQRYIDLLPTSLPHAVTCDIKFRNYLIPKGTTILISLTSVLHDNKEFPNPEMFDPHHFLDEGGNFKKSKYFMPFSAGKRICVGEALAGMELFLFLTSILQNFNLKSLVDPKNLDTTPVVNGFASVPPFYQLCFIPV
Sequence of Cytochrome P450 2D6 (P10635 whole entry): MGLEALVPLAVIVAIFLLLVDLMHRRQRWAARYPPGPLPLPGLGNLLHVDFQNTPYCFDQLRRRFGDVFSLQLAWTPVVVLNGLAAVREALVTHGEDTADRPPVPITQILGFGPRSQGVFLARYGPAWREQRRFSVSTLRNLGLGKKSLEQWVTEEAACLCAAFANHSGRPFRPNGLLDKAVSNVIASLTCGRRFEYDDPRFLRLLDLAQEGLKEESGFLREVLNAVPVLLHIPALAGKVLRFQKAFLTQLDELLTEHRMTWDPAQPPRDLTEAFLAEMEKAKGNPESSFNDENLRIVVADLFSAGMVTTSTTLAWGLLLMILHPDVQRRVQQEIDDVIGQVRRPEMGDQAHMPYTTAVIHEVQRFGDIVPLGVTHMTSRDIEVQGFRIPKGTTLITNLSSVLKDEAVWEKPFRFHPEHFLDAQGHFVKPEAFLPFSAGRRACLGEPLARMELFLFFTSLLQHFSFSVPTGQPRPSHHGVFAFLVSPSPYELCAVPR

COC(=S)NC[C@H]1CN(c2ccc(N3CCNN(C(=O)CO)CC3)c(F)c2)C(=O)O1
> 20 µM: IC50 (Cytochrome P450 2D6) | IC50 (Cytochrome P450 1A2) | IC50 (Cytochrome P450 2C9)
0.94 mg/kg: ED50 (Staphylococcus aureus [1])
0.25 µg/mL: MIC (Staphylococcus aureus [2]) | MIC (Enterococcus faecium [15]) | MIC (Staphylococcus aureus [17]) | MIC (Staphylococcus aureus [18])
2 µg/mL: MIC (Staphylococcus aureus [16])
48.2%: inhibition at 5 min, 30 µM (MAO-A)
4 µg/mL: MIC (Haemophilus influenzae [13])
4: Ratio (Haemophilus influenzae [3]) | Ratio (Streptococcus pneumoniae [4]) | Ratio (Moraxella catarrhalis) | Ratio (Enterococcus faecium [5]) | Ratio (Enterococcus faecalis) | Ratio (Staphylococcus aureus [6]) | Ratio (Staphylococcus aureus [7]) | Ratio (Streptococcus pneumoniae [8]) | Ratio (Haemophilus influenzae [9]) | Ratio (Enterococcus faecium [10]) | Ratio (Staphylococcus aureus [11]) | Ratio (Staphylococcus aureus [12])
0.125 µg/mL: MIC (Streptococcus pneumoniae [14])

COC(=S)NC[C@H]1CN(c2cc(F)c(N3CCNN(C(=O)CO)CC3)c(F)c2)C(=O)O1
12.4%: inhibition at 5 min, 30 µM (MAO-A)
0.77 mg/kg: ED50 (Staphylococcus aureus [1])
4: Ratio (Haemophilus influenzae [3]) | Ratio (Streptococcus pneumoniae [4]) | Ratio (Moraxella catarrhalis) | Ratio (Enterococcus faecium [5]) | Ratio (Enterococcus faecalis) | Ratio (Staphylococcus aureus [6]) | Ratio (Staphylococcus aureus [7]) | Ratio (Streptococcus pneumoniae [8]) | Ratio (Haemophilus influenzae [9]) | Ratio (Enterococcus faecium [10]) | Ratio (Staphylococcus aureus [11]) | Ratio (Staphylococcus aureus [12])
0.25 µg/mL: MIC (Staphylococcus aureus [2]) | MIC (Enterococcus faecium [15]) | MIC (Staphylococcus aureus [17]) | MIC (Staphylococcus aureus [18])
> 20 µM: IC50 (Cytochrome P450 2D6) | IC50 (Cytochrome P450 1A2) | IC50 (Cytochrome P450 2C9)
≤ 0.063 µg/mL: MIC (Streptococcus pneumoniae [14])
2 µg/mL: MIC (Staphylococcus aureus [16])
4 µg/mL: MIC (Haemophilus influenzae [13])
